From ChEMBL document CHEMBL1154371, “Cytotoxic xanthone constituents of the stem bark of Garcinia mangostana (mangosteen)” (J Nat Prod, 2009) come the findings set out here.

The target in one assay is Transcription factor p65 (Homo sapiens, UniProt Q04206). In words: Inhibition of nuclear factor NF-kappa-B p65 subunit after 1 hr by ELISA.
In assay [1] the target is T1, Nuclear factor NF-kappa-B p105 subunit (Homo sapiens, UniProt P19838).
T1 sequence (P19838 whole entry): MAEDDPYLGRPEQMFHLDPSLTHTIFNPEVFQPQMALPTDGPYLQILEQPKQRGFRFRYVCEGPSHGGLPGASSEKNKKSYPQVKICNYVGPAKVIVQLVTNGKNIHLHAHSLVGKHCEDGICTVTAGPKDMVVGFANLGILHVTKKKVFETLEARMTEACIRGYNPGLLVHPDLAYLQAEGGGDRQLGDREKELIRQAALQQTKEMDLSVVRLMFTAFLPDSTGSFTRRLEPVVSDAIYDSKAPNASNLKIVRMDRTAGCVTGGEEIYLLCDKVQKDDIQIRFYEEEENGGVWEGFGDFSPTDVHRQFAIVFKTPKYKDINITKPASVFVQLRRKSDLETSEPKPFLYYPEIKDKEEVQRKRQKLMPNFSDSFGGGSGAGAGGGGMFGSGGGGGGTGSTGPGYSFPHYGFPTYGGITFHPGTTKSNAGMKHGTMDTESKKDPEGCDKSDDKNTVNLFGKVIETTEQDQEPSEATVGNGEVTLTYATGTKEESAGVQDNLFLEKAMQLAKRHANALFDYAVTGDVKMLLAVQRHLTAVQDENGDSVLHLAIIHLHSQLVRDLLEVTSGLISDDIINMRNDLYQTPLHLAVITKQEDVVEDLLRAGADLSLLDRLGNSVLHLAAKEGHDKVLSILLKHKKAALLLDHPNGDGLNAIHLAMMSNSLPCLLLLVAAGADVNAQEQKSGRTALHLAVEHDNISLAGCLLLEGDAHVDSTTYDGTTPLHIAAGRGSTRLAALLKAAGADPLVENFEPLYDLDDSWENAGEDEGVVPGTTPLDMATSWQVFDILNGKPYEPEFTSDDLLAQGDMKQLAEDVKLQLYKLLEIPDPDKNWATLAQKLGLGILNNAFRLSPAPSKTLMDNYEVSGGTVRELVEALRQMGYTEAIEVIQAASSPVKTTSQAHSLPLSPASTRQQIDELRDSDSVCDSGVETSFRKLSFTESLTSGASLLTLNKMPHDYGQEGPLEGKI
In words: Inhibition of p50 after 1 hr by ELISA.

Assay [2] concerns HT-29. In words: Cytotoxicity against human HT-29 cells. In kind it is functional. To be noted: read-out: ED50 (the source's name). In a few lines: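 HT-29 human colon cancer cells. Camptothecin was the positive control. Cytotoxic potency is given as ED50.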
The next assay deals with LNCaP. In words: Growth inhibition of human LNCAP cells implanted at intraperitoneal compartment of NCr nu/nu mouse at 2.5 mg/kg to 20 mg/kg by hollow fiber assay. The class given is functional, organism-based. In outline:
(§1)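 Cells were loaded into hollow fibers and implanted at the intraperitoneal site of mice. Compound was given at 2.5, 5, 10 and 20 mg/kg. Paclitaxel at 20 mg/kg was the positive control.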

Assay [3] relates to HT-29. In words: Growth inhibition of human HT-29 cells implanted at intraperitoneal compartment of NCr nu/nu mouse at 2.5 mg/kg to 20 mg/kg by hollow fiber assay. The class given is functional, organism-based. In a few lines:
as §1

In a further assay the test system is MCF7. In words: Growth inhibition of human MCF7 cells implanted at intraperitoneal compartment of NCr nu/nu mouse at 2.5 mg/kg to 20 mg/kg by hollow fiber assay. In kind it is functional, organism-based.

Activity calls are given as the source filed them. No cut-off for these calls is given here. A value given as a limit tells only on which side of the number the result lay.

Chain of Transcription factor p65 (Q04206 whole entry): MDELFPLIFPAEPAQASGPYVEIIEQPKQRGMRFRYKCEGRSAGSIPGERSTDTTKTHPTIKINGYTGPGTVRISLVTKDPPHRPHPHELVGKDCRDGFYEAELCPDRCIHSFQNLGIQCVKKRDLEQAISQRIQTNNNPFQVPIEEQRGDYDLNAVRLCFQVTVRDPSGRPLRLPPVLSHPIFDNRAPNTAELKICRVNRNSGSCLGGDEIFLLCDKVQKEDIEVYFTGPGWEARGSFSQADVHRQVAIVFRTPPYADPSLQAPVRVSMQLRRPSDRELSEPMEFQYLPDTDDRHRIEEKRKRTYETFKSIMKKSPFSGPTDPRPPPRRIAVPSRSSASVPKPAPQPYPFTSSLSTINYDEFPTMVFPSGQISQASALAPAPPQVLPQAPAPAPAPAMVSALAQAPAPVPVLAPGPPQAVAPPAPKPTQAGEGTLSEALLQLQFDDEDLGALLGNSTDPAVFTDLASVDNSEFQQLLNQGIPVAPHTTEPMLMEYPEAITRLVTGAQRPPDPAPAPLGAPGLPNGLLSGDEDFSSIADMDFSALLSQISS

Regarding `COc1cc2oc3cc(O)c(OC)c(CC=C(C)C)c3c(=O)c2c2c1CC(O)C(C)(C)O2` (stereo not given), the IC50 (at Transcription factor p65; in assay [1]) was over 20 µM each time.

On to `COc1c(O)cc2oc3cc(O)c4c(c3c(=O)c2c1CC=C(C)C)OC(C)(C)C(O)C4` (stereo not given), for which the IC50 (against Transcription factor p65; in assay [1]) was over 20 µM each time.

Take `COc1c(O)cc2oc3cc4c(c(O)c3c(=O)c2c1CC=C(C)C)C[C@H](C(C)(C)O)O4`: the EC50 with HT-29 [2] is over 10 µM.

Regarding `COc1cc2oc3cc(O)c(OC)c(CC=C(C)C)c3c(=O)c2c(O)c1CC=C(C)C`, the IC50 at Transcription factor p65 came out at 12.1 µM; in assay [1] it was 7.5 µM. The EC50 in the assay with HT-29 [2] came out at 1.7 µM.

For the compound `COc1c(O)cc2oc3cc4c(c(O)c3c(=O)c2c1CC=C(C)C)CCC(C)(C)O4`, the EC50 in the assay with HT-29 [2] turned out to be 4.9 µM.

As to `CC(C)=CCc1c(O)c(CC=C(C)C)c2oc3c(O)cccc3c(=O)c2c1O` [8-DEOXYGARTANIN], the IC50 at Transcription factor p65 was 11.3 µM; in assay [1] it was over 20 µM. The EC50 with HT-29 [2] was over 10 µM.

On to `CC[C@@]1(O)C(=O)OCc2c1cc1n(c2=O)Cc2cc3ccccc3nc2-1` [CAMPTOTHECIN], for which the EC50 in the assay on HT-29 [2] was determined as 0.06 µM.

In the case of `COc1c(O)cc2oc3cc4c(c(O)c3c(=O)c2c1CC=C(C)C)[C@@H](c1c(O)c(CC=C(C)C)c(O)c2c(=O)c3c(CC=C(C)C)c(OC)c(O)cc3oc12)[C@H](C(C)(C)O)O4` [CRATOXYXANTHONE], the IC50 (against Transcription factor p65; in assay [1]) was over 20 µM each time.

Regarding `COc1c(O)cc2oc3cc(O)c(CC=C(C)C)c(O)c3c(=O)c2c1CCC(C)(C)O` [GARCINONE D], the IC50 against Transcription factor p65 was 3.2 µM; in assay [1] it was over 20 µM. In addition, in the assay on HT-29 [2], the EC50 stood at 2.3 µM.

For the compound `CC(C)=CCc1c(O)c(CC=C(C)C)c2oc3c(O)ccc(O)c3c(=O)c2c1O` [GARTANIN], the IC50 is 19 µM on Transcription factor p65 and over 20 µM in assay [1]. Besides, the EC50 in the assay on HT-29 [2] is over 10 µM.

As to `COc1c(O)cc2oc3cc4c(c(O)c3c(=O)c2c1CC=C(C)C)C=CC(C)(C)O4` [MANGOSTANIN], the IC50 (against Transcription factor p65; in assay [1]) was over 20 µM in each case. For the same compound, the EC50 with HT-29 [2] came to 9.1 µM.

Turning to `COc1c(O)cc2oc3cc(O)c(CC=C(C)C)c(O)c3c(=O)c2c1CC=C(C)C` [MANGOSTIN], the “growth inhibition (GI)” value in the assay on LNCaP, with HT-29 [3] and in the assay on MCF7 was “inactive” throughout. Also, the IC50 is 15.9 µM at Transcription factor p65 and over 20 µM in assay [1]. The EC50 in the assay on HT-29 [2] came out at 1.7 µM.
